In publication PMC11377854 (Nature methods, 2024):
pEC50: −log10 of the molar value. Like-named read-outs stand apart in the source and are kept apart here.

Assays:
g5-HT2h = conditions: read-out: EC50 values
r5-HT1.0 [1] = assay: Dose-response of sensor fluorescence change; format: cell-based, cultured rat cortical neurons; conditions: read-out: EC50 values
g5-HT3.0 [2] = assay: Dose-response of sensor fluorescence change; format: cell-based, cultured rat cortical neurons; conditions: read-out: EC50 values
g5-HT3.0 [3] = assay: Dose-response of sensor fluorescence change; format: cell-based, HEK293T cells; conditions: n = 3
r5-HT1.0 [4] = assay: Dose-response of sensor fluorescence change; format: cell-based, HEK293T cells; conditions: n = 3
g5-HT2m = conditions: read-out: EC50 values
[5] = tested on: 5-HT release in mouse dorsal cortex; assay: Mesoscopic imaging of optogenetically evoked cortical 5-HT release; format: in vivo, mice; conditions: fluoxetine 20 mg/kg i.p., GBR 12909 10 mg/kg i.p.
How it was run: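 In Sert-Cre mice, 300 nl AAV9-EF1a-DIO-ChrimsonR was injected into the DRN (AP −6.1, ML 0, depth 3 mm, 32° AP angle), with an optical fiber 0.2 mm above the site. Mice recovered ≥7 d and were habituated head-fixed over >3 d.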

g5-HT3.0 [6] = assay: Pharmacological specificity of g5-HT3.0 in HEK293T cells; format: cell-based; conditions: compounds 10 μM except RS 100 μM
r5-HT1.0 [7] = assay: Pharmacological specificity of r5-HT1.0 in HEK293T cells; format: cell-based; conditions: compounds 10 μM except RS 100 μM
GPCR-mediated Gs pathway = assay: Luciferase complementation assay; format: cell-based; conditions: HEK293T cells, 5-HT 0.01 nM to 1 mM
β-arrestin pathway = assay: Tango assay; format: cell-based; conditions: HTLA cells, 5-HT 0.01 nM to 100 μM

## NCCc1c[nH]c2ccc(O)cc12 [5-HT, serotonin (5-hydroxytryptamine)]
g5-HT2h
  pEC50: 7.15
r5-HT1.0 [1]
  pEC50: 6.22
g5-HT3.0 [2]
  pEC50: 7.10
g5-HT3.0 [3]
  pEC50: ~6.82
r5-HT1.0 [4]
  pEC50: ~6.10
g5-HT2m
  pEC50: 5.62

## Fc1ccc(C(OCCN2CCN(CCCc3ccccc3)CC2)c2ccc(F)cc2)cc1 [GBR 12909]
[5]
  baseline 5-HT levels (g5-HT3.0 signal): no effect

## COc1cc(N)c(Cl)cc1C(=O)OCCCN1CCCCC1 [RS 23597-190]
g5-HT3.0 [6]
  block of 5-HT induced response of g5-HT3.0: blocked
r5-HT1.0 [7]
  block of 5-HT induced response of r5-HT1.0: blocked

## CNCCC(Oc1ccc(C(F)(F)F)cc1)c1ccccc1 (stereo not drawn) [fluoxetine]
[5]
  baseline 5-HT levels (g5-HT3.0 signal): gradual increase

## wild-type 5-HTR4: wild-type 5-HTR4 receptor
GPCR-mediated Gs pathway
  downstream coupling, Gs pathway: high basal activity and robust, dose-dependent coupling
β-arrestin pathway
  downstream coupling, β-arrestin pathway: high basal activity and robust, dose-dependent coupling
